Measured values published in paper PMC3967098 (Journal of medicinal chemistry, 2008).
Like-named read-outs stand apart in the source and are kept apart here. Each block holds one molecule with its values, some of them ahead of it.

Tests used:
[1] = test system: FRET-tagged duplex DNA sequence; assay: FRET melting assay, duplex DNA; type: binding
[2] = test system: hTel quadruplex (human telomere); assay: SPR equilibrium binding, hTel quadruplex; settings: strong binding site; 25°C, HEPES 100mM KCl pH 7.3
Procedure, shortened: (§1)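 5′-Biotinylated quadruplex oligonucleotides were captured on a streptavidin chip to 350-400 RU, with a blank reference flow cell. Runs used 10mM HEPES, 100mM KCl, 3mM EDTA and P20 surfactant (pH 7.3) at 25°C. Ligand (1nM–10µM) was injected at 50µl/min for 5–10 min to steady state, then buffer for 10 min. The surface was regenerated with 10mM glycine pH 2.0, and KA came from nonlinear least-squares fitting.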

c-kit1 quadruplex = assay: SPR equilibrium binding, c-kit1 quadruplex; design: species or system human; settings: strong binding site; 25°C
Procedure, shortened: as §1

c-kit2 quadruplex = assay: SPR equilibrium binding, c-kit2 quadruplex; design: species or system human; settings: strong binding site; 25°C
Procedure, shortened: as §1

c-myc quadruplex = assay: SPR equilibrium binding, c-myc quadruplex; design: species or system human; settings: for SPR Ligand KA for a single-site fit, c-myc: strong binding site, 25°C
Procedure, shortened: as §1

MCF7 cells [3] = assay: Long-term; type: cell-based, human; settings: 1 week MCF7
Procedure, shortened: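 MCF7 cells (1×10^5 seeded, supplemented DMEM, 37 °C, 5% CO2) were exposed for 1 week to two sub-cytotoxic ligand concentrations, re-dosed twice weekly, alongside a media-only control. Cells were counted by haemocytometer, and population doublings were calculated as n = (log Pn – log P0)/log2, where P0 is the seeding density. Values are reported ± sd.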

MCF7 cells [4] = assay: Assessment of chromosomal end-end fusions; type: cell-based, human; settings: 1 week, data not shown
[5] = test system: hTel quadruplex (human telomere); settings: strong binding site; cited from earlier work
DNA hairpin duplex = settings: cited from earlier work
[6] = test system: MCF7 breast adenocarcinoma cell line; settings: read-out: SRB IC50, MCF7; cited from earlier work
[7] = test system: A549 non-small cell lung carcinoma cell line; settings: read-out: SRB IC50, A549; cited from earlier work

- SPR Ligand KA for a single-site fit, hTel [2]: 1.4e+06 M⁻¹
- SPR Ligand KA for a single-site fit, c-kit1 (c-kit1 quadruplex): 2.1e+06 M⁻¹
- SPR Ligand KA for a single-site fit, c-kit2 (c-kit2 quadruplex): 5.1e+06 M⁻¹
- selectivity for the c-myc quadruplex (SPR) (c-myc quadruplex; relative to the other quadruplexes): ~3 fold
- SPR Ligand KA for a single-site fit, c-myc (c-myc quadruplex): 1.4e+07 M⁻¹
Structure (SMILES): O=C(CN1CCCC1)Nc1ccc(NC(=O)c2cccc(NC(=O)Nc3cccc(C(=O)Nc4ccc(NC(=O)CN5CCCC5)cc4)c3)c2)cc1 [9a, 1,3-bis(3-(4-(2-(pyrrolidin-1-yl)acetamido)phenylcarbamoyl)phenyl)urea]
- FRET ΔTm at a 1μM ligand concentration, Duplex [1]: 0.0 ± 0.6 °C
- PD (population doublings) (MCF7 cells [3]; 5.00 μM): 3.79 ± 0.12
- PD (population doublings) (MCF7 cells [3]; 10.00 μM): 3.00 ± 0.38

- SPR Ligand KA for a single-site fit, hTel [2]: 1.1e+06 M⁻¹
- SPR Ligand KA for a single-site fit, c-kit1 (c-kit1 quadruplex): 1.4e+06 M⁻¹
- SPR Ligand KA for a single-site fit, c-kit2 (c-kit2 quadruplex): 5e+06 M⁻¹
- SPR Ligand KA for a single-site fit, c-myc (c-myc quadruplex): 2.1e+06 M⁻¹
Structure (SMILES): O=C(CCN1CCCC1)Nc1ccc(NC(=O)c2cccc(NC(=O)Nc3cccc(C(=O)Nc4ccc(NC(=O)CCN5CCCC5)cc4)c3)c2)cc1 [9b, 1,3-bis(3-(4-(3-(pyrrolidin-1-yl)propanamido)phenylcarbamoyl)phenyl)urea]
- PD (population doublings) (MCF7 cells [3]; 1.00 μM): 4.53 ± 0.07
- PD (population doublings) (MCF7 cells [3]; 1.75 μM): 4.50 ± 0.03
- PD (population doublings) (MCF7 cells [3]; 2.25 μM): 2.73 ± 0.20
- chromosomal end-end fusions relative to an untreated control (MCF7 cells [4]): did not show significant changes

- SPR Ligand KA for a single-site fit, hTel [2]: 400000 M⁻¹
- SPR Ligand KA for a single-site fit, c-kit1 (c-kit1 quadruplex): 400000 M⁻¹
- SPR Ligand KA for a single-site fit, c-kit2 (c-kit2 quadruplex): 3.1e+06 M⁻¹
- SPR Ligand KA for a single-site fit, c-myc (c-myc quadruplex): 900000 M⁻¹
Structure (SMILES): O=C(CCCN1CCCC1)Nc1ccc(NC(=O)c2cccc(NC(=O)Nc3cccc(C(=O)Nc4ccc(NC(=O)CCCN5CCCC5)cc4)c3)c2)cc1 [9c, 1,3-bis(3-(4-(4-(pyrrolidin-1-yl)butanamido)phenylcarbamoyl)phenyl)urea]
- FRET ΔTm at a 1μM ligand concentration, Duplex [1]: 0.0 ± 0.6 °C
- PD (population doublings) (MCF7 cells [3]; 3.50 μM): 3.94 ± 0.24
- PD (population doublings) (MCF7 cells [3]; 7.00 μM): 3.35 ± 0.03

Structure (SMILES): O=C(CCCN1CCCC1)Nc1cccc(NC(=O)c2cccc(NC(=O)Nc3cccc(C(=O)Nc4cccc(NC(=O)CCCN5CCCC5)c4)c3)c2)c1 [9f, 1,3-bis(3-(3-(4-(pyrrolidin-1-yl)butanamido)phenylcarbamoyl)phenyl)urea]
- FRET ΔTm at a 1μM ligand concentration, Duplex [1]: 0.0 ± 0.3 °C

Structure (SMILES): O=C(CCN1CCCCC1)Nc1ccc(NC(=O)c2cccc(NC(=O)Nc3cccc(C(=O)Nc4ccc(NC(=O)CCN5CCCCC5)cc4)c3)c2)cc1 [9h, 1,3-bis(3-(4-(3-(piperidin-1-yl)propanamido)phenylcarbamoyl)phenyl)urea]
- PD (population doublings) (MCF7 cells [3]; 2.00 μM): 3.66 ± 0.00
- PD (population doublings) (MCF7 cells [3]; 3.50 μM): 3.46 ± 0.34

Structure (SMILES): O=C(CCN1CCCC1)Nc1cccc(NC(=O)c2ccc(NC(=O)Nc3ccc(C(=O)Nc4cccc(NC(=O)CCN5CCCC5)c4)cc3)cc2)c1 [10e, 1,3-bis(4-(3-(3-(pyrrolidin-1-yl)propanamido)phenylcarbamoyl)phenyl)urea]
- PD (population doublings) (MCF7 cells [3]; 1.00 μM): 3.40 ± 0.26
- PD (population doublings) (MCF7 cells [3]; 2.00 μM): 1.81 ± 0.10

Structure (SMILES): CN(C)c1ccc(Nc2c3ccc(NC(=O)CCN4CCCC4)cc3nc3cc(NC(=O)CCN4CCCC4)ccc23)cc1 [BRACO-19, 3,6-bis(3-pyrrolidin-1-ylpropionamido)-9-(4-dimethylaminophenylamino) acridine]
- SPR Ligand KA for a single-site fit, hTel [5]: 3.1e+07 M⁻¹
- SPR KA, Duplex (DNA hairpin duplex): 500000 M⁻¹
- IC50 [6]: 2.5 µM
- IC50 [7]: 2.4 µM
